Results: ChEMBL document CHEMBL5724801, “EUbOPEN Chemogenomics Library - Multiplex” (2024)
Where “and” joins values, the source holds several entries; their conditions need not be identical. Identical values can stand only once.

Test system: HEK-293T
Assay: Multiplex assay against HEK293T
Format: toxicity, cell-based
Conditions: human
Summary of the method: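 Imaging took place on a CQ1 microscope at 37°C and 5% CO2 once compound had been added to live cells stained at seeding with Hoechst33342, BioTracker Green Microtubule Cytoskeleton Dye, MitoTracker Red and Annexin V Alexa Fluor 680. CellPathfinder machine-learning gating classed cells as Hoechst high-intensity objects or normal cells, classed normal cells as having healthy, pyknosed or fragmented nuclei, and classed pyknosed cells as mitotic or apoptotic. Tubulin, mitochondrial-mass and membrane-permeability phenotypes are per cents of the healthy-nucleus cells.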

[1] = 12 h, 1 µM, compound concentration 1 uM
[2] = 12 h, 10 µM, compound concentration 10 uM
[3] = 24 h, 1 µM, compound concentration 1 uM
[4] = 24 h, 10 µM, compound concentration 10 uM
[5] = 48 h, 1 µM, compound concentration 1 uM
[6] = 48 h, 10 µM, compound concentration 10 uM

## O=c1nc2[nH]c3ccccc3nc-2c(=O)[nH]1 [ALLOXAZINE]
[1]
  Population Apoptotic (%): 27% and 44%
  Population Fragmented Nuclei (%): 8% and 4%
  Population Healthy Nuclei (%): 77% and 79%
  Population Hoechst High Intensity Objects (%): 8% and 7%
  Population Membrane Permeable-Phenotype (%): 0%
  Population Mitochondria Different-Phenotype (%): 44% and 66%
  Population Mitotic Cells (%): 72% and 55%
  Population Normal (%): 91% and 92%
  Population Pyknosed Nuclei (%): 13% and 15%
  Population Tubulin-Different-Phenotype (%): 33% and 25%
  Total Cell Count: 377 and 345
[2]
  Population Apoptotic (%): 40% and 60%
  Population Fragmented Nuclei (%): 10% and 8%
  Population Healthy Nuclei (%): 71% and 70%
  Population Hoechst High Intensity Objects (%): 5% and 15%
  Population Membrane Permeable-Phenotype (%): 0%
  Population Mitochondria Different-Phenotype (%): 53% and 67%
  Population Mitotic Cells (%): 59% and 40%
  Population Normal (%): 94% and 84%
  Population Pyknosed Nuclei (%): 18% and 20%
  Population Tubulin-Different-Phenotype (%): 31% and 20%
  Total Cell Count: 362 and 323
[3]
  Population Apoptotic (%): 22% and 33%
  Population Fragmented Nuclei (%): 10% and 7%
  Population Healthy Nuclei (%): 76% and 83%
  Population Hoechst High Intensity Objects (%): 4% and 7%
  Population Membrane Permeable-Phenotype (%): 0%
  Population Mitochondria Different-Phenotype (%): 24% and 41%
  Population Mitotic Cells (%): 77% and 66%
  Population Normal (%): 95% and 92%
  Population Pyknosed Nuclei (%): 12% and 8%
  Population Tubulin-Different-Phenotype (%): 19% and 12%
  Total Cell Count: 504 and 391
[4]
  Population Apoptotic (%): 27% and 50%
  Population Fragmented Nuclei (%): 9%
  Population Healthy Nuclei (%): 77% and 72%
  Population Hoechst High Intensity Objects (%): 6% and 15%
  Population Membrane Permeable-Phenotype (%): 0%
  Population Mitochondria Different-Phenotype (%): 34% and 48%
  Population Mitotic Cells (%): 72% and 50%
  Population Normal (%): 93% and 84%
  Population Pyknosed Nuclei (%): 12% and 17%
  Population Tubulin-Different-Phenotype (%): 21% and 16%
  Total Cell Count: 491 and 371
[5]
  Population Apoptotic (%): 32% and 27%
  Population Fragmented Nuclei (%): 14% and 11%
  Population Healthy Nuclei (%): 77% and 82%
  Population Hoechst High Intensity Objects (%): 3% and 4%
  Population Membrane Permeable-Phenotype (%): 1% and 0%
  Population Mitochondria Different-Phenotype (%): 18% and 26%
  Population Mitotic Cells (%): 67% and 72%
  Population Normal (%): 96% and 95%
  Population Pyknosed Nuclei (%): 8% and 6%
  Population Tubulin-Different-Phenotype (%): 13% and 12%
  Total Cell Count: 773 and 636
[6]
  Population Apoptotic (%): 29% and 48%
  Population Fragmented Nuclei (%): 15% and 14%
  Population Healthy Nuclei (%): 76% and 78%
  Population Hoechst High Intensity Objects (%): 3% and 4%
  Population Membrane Permeable-Phenotype (%): 0%
  Population Mitochondria Different-Phenotype (%): 17% and 28%
  Population Mitotic Cells (%): 70% and 51%
  Population Normal (%): 96% and 95%
  Population Pyknosed Nuclei (%): 7% and 6%
  Population Tubulin-Different-Phenotype (%): 11% and 14%
  Total Cell Count: 700 and 531

## Cc1cccc(NC(=O)CN2CCC(c3ccccn3)CC2)c1.Cl.Cl
[1]
  Population Apoptotic (%): 34% and 46%
  Population Fragmented Nuclei (%): 7% and 5%
  Population Healthy Nuclei (%): 76% and 82%
  Population Hoechst High Intensity Objects (%): 5% and 3%
  Population Membrane Permeable-Phenotype (%): 0%
  Population Mitochondria Different-Phenotype (%): 54%
  Population Mitotic Cells (%): 65% and 53%
  Population Normal (%): 94% and 96%
  Population Pyknosed Nuclei (%): 15% and 11%
  Population Tubulin-Different-Phenotype (%): 33% and 22%
  Total Cell Count: 348 and 277
[2]
  Population Apoptotic (%): 61% and 43%
  Population Fragmented Nuclei (%): 6% and 10%
  Population Healthy Nuclei (%): 71% and 70%
  Population Hoechst High Intensity Objects (%): 9% and 14%
  Population Membrane Permeable-Phenotype (%): 0%
  Population Mitochondria Different-Phenotype (%): 63% and 79%
  Population Mitotic Cells (%): 38% and 56%
  Population Normal (%): 90% and 85%
  Population Pyknosed Nuclei (%): 21% and 18%
  Population Tubulin-Different-Phenotype (%): 50% and 35%
  Total Cell Count: 291 and 273
[3]
  Population Apoptotic (%): 32% and 45%
  Population Fragmented Nuclei (%): 8% and 10%
  Population Healthy Nuclei (%): 81% and 79%
  Population Hoechst High Intensity Objects (%): 3% and 4%
  Population Membrane Permeable-Phenotype (%): 0%
  Population Mitochondria Different-Phenotype (%): 30% and 44%
  Population Mitotic Cells (%): 67% and 54%
  Population Normal (%): 96% and 95%
  Population Pyknosed Nuclei (%): 9% and 10%
  Population Tubulin-Different-Phenotype (%): 22% and 18%
  Total Cell Count: 451 and 339
[4]
  Population Apoptotic (%): 59% and 50%
  Population Fragmented Nuclei (%): 8% and 11%
  Population Healthy Nuclei (%): 74% and 75%
  Population Hoechst High Intensity Objects (%): 7%
  Population Membrane Permeable-Phenotype (%): 0%
  Population Mitochondria Different-Phenotype (%): 60% and 64%
  Population Mitotic Cells (%): 40% and 50%
  Population Normal (%): 92%
  Population Pyknosed Nuclei (%): 17% and 13%
  Population Tubulin-Different-Phenotype (%): 38% and 26%
  Total Cell Count: 350 and 348
[5]
  Population Apoptotic (%): 30% and 46%
  Population Fragmented Nuclei (%): 13% and 8%
  Population Healthy Nuclei (%): 76% and 83%
  Population Hoechst High Intensity Objects (%): 2% and 4%
  Population Membrane Permeable-Phenotype (%): 0%
  Population Mitochondria Different-Phenotype (%): 25% and 24%
  Population Mitotic Cells (%): 69% and 53%
  Population Normal (%): 97% and 95%
  Population Pyknosed Nuclei (%): 9% and 8%
  Population Tubulin-Different-Phenotype (%): 21% and 13%
  Total Cell Count: 688 and 524
[6]
  Population Apoptotic (%): 46% and 48%
  Population Fragmented Nuclei (%): 13% and 16%
  Population Healthy Nuclei (%): 75% and 76%
  Population Hoechst High Intensity Objects (%): 4% and 2%
  Population Membrane Permeable-Phenotype (%): 0%
  Population Mitochondria Different-Phenotype (%): 45% and 37%
  Population Mitotic Cells (%): 53% and 51%
  Population Normal (%): 95% and 97%
  Population Pyknosed Nuclei (%): 10% and 7%
  Population Tubulin-Different-Phenotype (%): 26% and 20%
  Total Cell Count: 515 and 544

## NC1=NC(=O)/C(=C2\CCNC(=O)c3[nH]c4ccccc4c32)N1
[1]
  Population Apoptotic (%): 13.33% and 11.21%
  Population Fragmented Nuclei (%): 2.11% and 2.19%
  Population Hoechst High Intensity Objects (%): 0.52% and 0%
  Population Membrane Permeable-Phenotype (%): 0.85% and 3.7%
  Population Mitotic Cells (%): 86.67% and 88.79%
  Population Normal (%): 99.48% and 100%
  Population Pyknosed Nuclei (%): 35.62% and 78.1%
  Total Cell Count: 381 and 137
[2]
  Population Apoptotic (%): 8.93% and 12.5%
  Population Fragmented Nuclei (%): 2.8% and 2.1%
  Population Hoechst High Intensity Objects (%): 0%
  Population Membrane Permeable-Phenotype (%): 1% and 0%
  Population Mitochondria Different-Phenotype (%): 33.83% and 15%
  Population Mitotic Cells (%): 91.07% and 87.5%
  Population Normal (%): 100%
  Population Pyknosed Nuclei (%): 34.78% and 83.92%
  Total Cell Count: 322 and 143
[3]
  Population Apoptotic (%): 12% and 13.98%
  Population Fragmented Nuclei (%): 1.99% and 1.92%
  Population Healthy Nuclei (%): 77.28% and 38.46%
  Population Hoechst High Intensity Objects (%): 0%
  Population Membrane Permeable-Phenotype (%): 0.86% and 3.33%
  Population Mitochondria Different-Phenotype (%): 12.45% and 11.67%
  Population Mitotic Cells (%): 88% and 86.02%
  Population Normal (%): 100%
  Population Pyknosed Nuclei (%): 20.73% and 59.62%
  Population Tubulin-Different-Phenotype (%): 11.37% and 1.67%
[4]
  Population Apoptotic (%): 14.91% and 16%
  Population Fragmented Nuclei (%): 1.32% and 5.13%
  Population Healthy Nuclei (%): 73.68% and 30.77%
  Population Hoechst High Intensity Objects (%): 0%
  Population Membrane Permeable-Phenotype (%): 0.89% and 6.25%
  Population Mitochondria Different-Phenotype (%): 13.69% and 18.75%
  Population Mitotic Cells (%): 85.09% and 84%
  Population Normal (%): 100%
  Population Pyknosed Nuclei (%): 25% and 64.1%
  Population Tubulin-Different-Phenotype (%): 10.42% and 4.17%
  Total Cell Count: 456 and 156
[5]
  Population Apoptotic (%): 9.77% and 15.52%
  Population Fragmented Nuclei (%): 3.77% and 1.5%
  Population Healthy Nuclei (%): 86.2% and 69.5%
  Population Hoechst High Intensity Objects (%): 0.08% and 0%
  Population Membrane Permeable-Phenotype (%): 3.85% and 3.6%
  Population Mitochondria Different-Phenotype (%): 10.94% and 10.79%
  Population Mitotic Cells (%): 90.23% and 84.48%
  Population Normal (%): 99.92% and 100%
  Population Pyknosed Nuclei (%): 10.03% and 29%
[6]
  Population Apoptotic (%): 6.19% and 12.05%
  Population Fragmented Nuclei (%): 2.47% and 2.35%
  Population Healthy Nuclei (%): 85.57% and 58.69%
  Population Hoechst High Intensity Objects (%): 0.25% and 0.93%
  Population Membrane Permeable-Phenotype (%): 2.16% and 0.8%
  Population Mitochondria Different-Phenotype (%): 22.48% and 16.8%
  Population Mitotic Cells (%): 93.81% and 87.95%
  Population Normal (%): 99.75% and 99.07%
